Measurements reported in ChEMBL document CHEMBL4842335, “Discovery of penipanoid C-inspired 2-(3,4,5-trimethoxybenzoyl)quinazolin-4(3H)-one derivatives as potential anticancer agents by inhibiting cell proliferation and inducing apoptosis in hepatocellular carcinoma cells” (Eur J Med Chem, 2021).
pIC50: −log10 of the molar value. Counter-ions that a name gives are not always drawn.

Columns and labels:
[1] = test system: HepG2; assay: Cytotoxicity against human HepG2 cells assessed as inhibition of proliferation incubated for 72 hrs by MTT assay; assay type: functional, cell-based; details: HepG2, 72 h
Procedure, shortened: (§1)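 Cells plated at 3×10³/well, grown overnight in DMEM + 10% FBS, then exposed to compounds (DMSO stocks; 0.1% DMSO negative control) for 72 h at 37 °C. MTT (5 mg/mL in PBS, added at 10%) for 4 h, formazan dissolved in DMSO, A570 read. Inhibition = (Ac−As)/(Ac−Ab)×100; IC50 by calculator; ≥3 independent repeats.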

[2] = test system: Bel-7402; assay: Cytotoxicity against human Bel-7402 cells assessed as inhibition of proliferation incubated for 72 hrs by MTT assay; assay type: functional, cell-based; details: Bel-7402, 72 h; procedure, shortened: as §1
[3] = test system: A549; assay: Cytotoxicity against human A549 cells assessed as inhibition of proliferation incubated for 72 hrs by MTT assay; assay type: functional, cell-based; details: A549, 72 h; procedure, shortened: as §1
[4] = test system: U-251; assay: Cytotoxicity against human U251 cells assessed as inhibition of proliferation incubated for 72 hrs by MTT assay; assay type: functional, cell-based; details: U-251, 72 h; procedure, shortened: as §1
[5] = test system: HepG2; assay: Cytotoxicity against human HepG2 cells assessed as inhibition rate at 2.5 uM incubated for 72 hrs by MTT assay relative to control; assay type: functional
Procedure, shortened: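 HepG2 exposed to each compound at 2.5 µM-range single concentration for 72 h at 37 °C after overnight attachment in DMEM + 10% FBS; 0.1% DMSO control. MTT 4 h, DMSO solubilisation, A570; inhibition rate = (Ac−As)/(Ac−Ab)×100.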

## COc1ccc2c(=O)[nH]c(C(=O)c3cc(OC)c(OC)c(OC)c3)nc2c1
[1]
  pIC50: 4.97
[2]
  pIC50: 5.38
[3]
  pIC50: 4.90
[4]
  pIC50: 4.86
[5]
  inhibition at 2.5 µM: 43.4%

## COc1cc(C(=O)c2nc3ccc(Cl)cc3c(=O)[nH]2)cc(OC)c1OC
[5]
  inhibition at 2.5 µM: 3.4%

## O=C(c1ccc(F)cc1)c1nc2ccccc2c(=O)[nH]1
[1]
  pIC50: < 4.30

## COc1cc(C(=O)c2nc3cccc(OC)c3c(=O)[nH]2)cc(OC)c1OC
[1]
  pIC50: 5.04
[2]
  pIC50: 5.15
[3]
  pIC50: 4.81
[4]
  pIC50: 4.72
[5]
  inhibition at 2.5 µM: 10.2%

## COc1cc(C(=O)c2nc3ccc(F)cc3c(=O)[nH]2)cc(OC)c1OC
[5]
  inhibition at 2.5 µM: 5.1%

## COc1cc(C(=O)c2nc3cc(F)ccc3c(=O)[nH]2)cc(OC)c1OC
[5]
  inhibition at 2.5 µM: 9.7%

## COc1cc(C(=O)c2nc3cccc(F)c3c(=O)[nH]2)cc(OC)c1OC
[5]
  inhibition at 2.5 µM: 9.4%

## COc1cc(C(=O)c2nc3cc(F)c(F)cc3c(=O)[nH]2)cc(OC)c1OC
[5]
  inhibition at 2.5 µM: 1.2%

## COc1cc(C(=O)c2nc3cc(Br)ccc3c(=O)[nH]2)cc(OC)c1OC
[1]
  pIC50: 5.13
[2]
  pIC50: 5.31
[3]
  pIC50: 5.14
[4]
  pIC50: < 4.00
[5]
  inhibition at 2.5 µM: 17.6%

## COc1cc(C(=O)c2nc3ccccc3c(=O)n2C)cc(OC)c1OC
[1]
  pIC50: 5.09
[2]
  pIC50: 5.20
[3]
  pIC50: 4.69
[4]
  pIC50: < 4.00
[5]
  inhibition at 2.5 µM: 17.4%

## O=C(c1nc2ccccc2c(=O)[nH]1)c1ccccc1OC(F)(F)F
[1]
  pIC50: < 4.30

## C=CCn1c(C(=O)c2cc(OC)c(OC)c(OC)c2)nc2ccccc2c1=O
[1]
  pIC50: 4.85
[2]
  pIC50: 4.97
[3]
  pIC50: 4.98
[4]
  pIC50: 4.89
[5]
  inhibition at 2.5 µM: 21%

## COc1cc(C(=O)c2nc3ccccc3c(=O)n2Cc2nnc(-c3ccc(C)cc3)o2)cc(OC)c1OC
[1]
  pIC50: 4.98
[2]
  pIC50: 5.05
[3]
  pIC50: 4.33
[4]
  pIC50: 4.57
[5]
  inhibition at 2.5 µM: 12.6%

## COc1cc(C(=O)c2nc(OC(C)C)c3ccccc3n2)cc(OC)c1OC
[1]
  pIC50: 5.13
[2]
  pIC50: 5.31
[3]
  pIC50: 5.14
[4]
  pIC50: < 4.00
[5]
  inhibition at 2.5 µM: 10.8%

## COc1cc(C(=O)c2nc3c(OC)cccc3c(=O)[nH]2)cc(OC)c1OC
[5]
  inhibition at 2.5 µM: 8.1%

## COc1cc(C(=O)c2nc3ccccc3c(=O)n2Cc2nnc(-c3ccco3)o2)cc(OC)c1OC
[1]
  pIC50: 5.12
[2]
  pIC50: 5.09
[3]
  pIC50: 5.34
[4]
  pIC50: 4.80
[5]
  inhibition at 2.5 µM: 34.4%

## COc1cc(C(=O)c2nc3c(Br)cccc3c(=O)[nH]2)cc(OC)c1OC
[5]
  inhibition at 2.5 µM: 1.3%

## COc1cc(C(=O)c2nc3ccc([N+](=O)[O-])cc3c(=O)[nH]2)cc(OC)c1OC
[5]
  inhibition at 2.5 µM: 8.8%

## COc1cc(C(=O)c2nc3ccc(Br)cc3c(=O)[nH]2)cc(OC)c1OC
[5]
  inhibition at 2.5 µM: 3.4%

## O=C(c1ccc(O)cc1)c1nc2ccccc2c(=O)[nH]1 [PENIPANOID C]
[1]
  pIC50: < 4.30

## COc1ccc(C(=O)c2nc3ccccc3c(=O)[nH]2)cc1
[1]
  pIC50: < 4.30

## COc1cc(C(=O)c2nc3cccc(Br)c3c(=O)[nH]2)cc(OC)c1OC
[5]
  inhibition at 2.5 µM: 5.1%

## COc1cc(C(=O)c2nc3cc([N+](=O)[O-])ccc3c(=O)[nH]2)cc(OC)c1OC
[5]
  inhibition at 2.5 µM: 6.9%

## COc1cc(C(=O)c2nc3c(F)cccc3c(=O)[nH]2)cc(OC)c1OC
[5]
  inhibition at 2.5 µM: 6.8%

## O=C(c1ccc(Cl)cc1)c1nc2ccccc2c(=O)[nH]1
[1]
  pIC50: < 4.30

## COc1ccccc1C(=O)c1nc2ccccc2c(=O)[nH]1
[1]
  pIC50: < 4.30

## O=C(c1ccc(OC(F)(F)F)cc1)c1nc2ccccc2c(=O)[nH]1
[1]
  pIC50: < 4.30

## O=C(c1ccc(C(F)(F)F)cc1)c1nc2ccccc2c(=O)[nH]1
[1]
  pIC50: < 4.30

## C#CCn1c(C(=O)c2cc(OC)c(OC)c(OC)c2)nc2ccccc2c1=O
[1]
  pIC50: 5.30
[2]
  pIC50: 5.27
[3]
  pIC50: 5.12
[4]
  pIC50: 4.89
[5]
  inhibition at 2.5 µM: 54.7%

## COc1ccc2nc(C(=O)c3cc(OC)c(OC)c(OC)c3)[nH]c(=O)c2c1
[5]
  inhibition at 2.5 µM: 4.2%

## COc1cc2nc(C(=O)c3cc(OC)c(OC)c(OC)c3)[nH]c(=O)c2cc1OC
[5]
  inhibition at 2.5 µM: 5.1%

## O=C(c1nc2ccccc2c(=O)[nH]1)c1ccccc1C(F)(F)F
[1]
  pIC50: < 4.30

## COc1cc(C(=O)c2nc3c(Cl)cccc3c(=O)[nH]2)cc(OC)c1OC
[5]
  inhibition at 2.5 µM: 9.2%

## COc1cc(C(=O)c2nc3cc(Cl)ccc3c(=O)[nH]2)cc(OC)c1OC
[5]
  inhibition at 2.5 µM: 8.2%

## COc1cc(C(=O)c2nc3ccccc3c(=O)n2Cc2nnc(-c3ccc(F)cc3)o2)cc(OC)c1OC
[1]
  pIC50: 5.15
[2]
  pIC50: 5.31
[3]
  pIC50: 5.12
[4]
  pIC50: 4.56
[5]
  inhibition at 2.5 µM: 26.3%

## COc1cccc2c1C(=O)c1c(O)c3c(c(O)c1C2=O)C[C@@](O)(C(=O)CO)C[C@@H]3O[C@H]1C[C@H](N)[C@H](O)[C@H](C)O1 [DOXORUBICIN HYDROCHLORIDE]
[1]
  pIC50: 5.66
[2]
  pIC50: 5.89
[4]
  pIC50: 6.80

## CCOc1nc(C(=O)c2cc(OC)c(OC)c(OC)c2)nc2ccccc12
[1]
  pIC50: 4.81
[2]
  pIC50: 5.08
[3]
  pIC50: < 4.00
[4]
  pIC50: 4.98
[5]
  inhibition at 2.5 µM: 32%

## COc1cc(C(=O)c2nc3ccccc3c(=O)n2Cc2nnc(-c3ccc(Cl)cc3)o2)cc(OC)c1OC
[5]
  inhibition at 2.5 µM: 2.3%

## COc1cc(C(=O)c2nc(Cl)c3ccccc3n2)cc(OC)c1OC
[1]
  pIC50: 4.96
[2]
  pIC50: 5.16
[3]
  pIC50: 5.15
[4]
  pIC50: < 4.00
[5]
  inhibition at 2.5 µM: 18.4%

## COc1cc(C(=O)c2nc3cccc(Cl)c3c(=O)[nH]2)cc(OC)c1OC
[5]
  inhibition at 2.5 µM: 3.7%
